# Source: PubChem BioAssay (several laboratories)
# Rows were chosen to be rich in hits. Some 2.5% of all compounds tested hit in one or more screens of this group.
# JMJD2C inh: human JMJD2C demethylase inhibition | AID 2099 | inhibition, % at 2.35 µM | Q9H3R0 | GST-JMJD2C(1-420) H3K9me3 demethylation, DELFIA europium | 330,000 compounds, 0.069% hits;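 active = more than half of a compound's replicate wells show inhibition beyond 50%, single wells judged on their own value; inconclusive = some, but no more than half, of replicates pass 50% inhibition; inactive = no replicate passes 50% inhibition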;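 also: signal counts dimethyl H3K9 product captured on neutravidin plate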
# NR2E3 ag-1: activates human NR2E3 receptor | CHO-S Gal4-NCOR/VP16-NR2E3 two-hybrid, luciferase | inhibition of corepressor binding, % at 3.98 µM | 360,000 compounds, 0.35% hits;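 active = inhibition above the mean of all tested compounds plus 3 SD, cut at about 70% in these data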;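 also: higher means lower luciferase signal from less NR2E3 corepressor binding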
# ADAM17 inh: ADAM17 inhibition, QFRET primary screen; P78536; recombinant ADAM17, EDANS/DABCYL FRET peptide cleavage; inhibition, % at 6.95 µM; 370,000 compounds, 0.83% hits;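 active = inhibition above the mean of compounds lying between control limits plus 3 SD, set per campaign, cut at about 8.5% in these data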
# Target sequence (P78536 215-824 limits assumed): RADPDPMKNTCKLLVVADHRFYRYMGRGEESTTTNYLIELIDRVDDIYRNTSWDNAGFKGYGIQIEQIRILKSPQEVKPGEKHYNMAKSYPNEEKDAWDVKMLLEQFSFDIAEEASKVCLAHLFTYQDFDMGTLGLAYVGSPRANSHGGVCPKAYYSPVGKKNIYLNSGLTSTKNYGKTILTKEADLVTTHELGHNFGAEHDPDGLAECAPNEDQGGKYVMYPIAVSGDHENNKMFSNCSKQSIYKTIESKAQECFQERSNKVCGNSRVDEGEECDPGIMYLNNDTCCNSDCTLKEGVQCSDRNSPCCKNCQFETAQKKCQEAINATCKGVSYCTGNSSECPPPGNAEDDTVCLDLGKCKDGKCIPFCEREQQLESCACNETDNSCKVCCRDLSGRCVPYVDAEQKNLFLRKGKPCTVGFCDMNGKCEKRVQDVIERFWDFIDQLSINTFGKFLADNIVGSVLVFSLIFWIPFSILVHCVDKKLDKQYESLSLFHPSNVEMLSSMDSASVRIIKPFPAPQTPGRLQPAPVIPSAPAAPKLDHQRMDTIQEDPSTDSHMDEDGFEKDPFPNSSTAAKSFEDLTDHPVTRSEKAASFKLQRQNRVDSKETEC
# KLK7 zymogen act: activators of human kallikrein-7 zymogen; purified proKLK7, EDANS-DABCYL substrate fluorescence; 100% is mature enzyme control, 0% vehicle; AID 652039; P49862; 370,000 compounds, 0.9% hits; activation, % at 7 µM;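 active = activation above the mean of all tested compounds plus 3 SD, computed per campaign excluding outliers beyond control limits, cut at about 13% in these data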
# NR2E3 ag-2: NR2E3 (human) agonism; Q9Y5X4; GST-NR2E3/biotin-RetCOR TR-FRET, 1536-well; inhibition of corepressor binding, % at 4.78 µM; 320,000 compounds, 0.12% hits; AID 2300;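 active = percent inhibition above the cutoff of mean plus 3 SD of all tested compounds, set per screening campaign, cut at about 20% in these data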
#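 Format: 1536-well format; test system: GST-NR2E3 and biotin-RetCOR proteins; read-out basis: percent inhibition of TR-FRET ratio; timing: 5 h incubation at 4 °C; detection: time-resolved FRET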
# ADAM10 inh: inhibits human ADAM10; recombinant ADAM10, EDANS/DABCYL FRET peptide cleavage, 3 h; inhibition, % at 7 µM; 370,000 compounds, 0.62% hits; AID 720582;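 active = inhibition above a per-campaign cutoff equal to the mean of compounds falling between control-based bounds plus 3 SD, cut at about 20% in these data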
# ADAM10 confirm: human ADAM10 inhibition, confirmation. 2,100 compounds, 1% hits. inhibition, % at 6.95 µM. ADAM10 QFRET peptide cleavage, EDANS fluorescence. AID 743208. shares compounds with ADAM10 inh;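 active = inhibition above about 20% chosen separately for each screening run, limit read from the data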
# ADAM17 ctr: inhibits human ADAM17 in ADAM10 exosite counter-screen | shares compounds with ADAM10 inh | ADAM17 QFRET peptide cleavage, EDANS fluorescence | inhibition, % at 6.95 µM | 2,100 compounds, 0.5% hits | AID 743214;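 active = mean triplicate inhibition above the solvent-only control wells' mean plus 3 SD, cut at about 12% in these data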
# Numbers stand for hits; 0 = inactive; ? = inconclusive; - = no result shown.
SMILES,JMJD2C inh,NR2E3 ag-1,ADAM17 inh,KLK7 zymogen act,NR2E3 ag-2,ADAM10 inh,ADAM10 confirm,ADAM17 ctr
COc1ccccc1-c1cc(C(=O)N/N=C/C=C/c2ccccc2[N+](=O)[O-])c2ccccc2n1,0,0,0,0,0,20.2,0,0
COc1ccc(Cl)cc1NC(=O)C(C)OC(=O)c1ccc(NS(=O)(=O)c2ccc3[nH]c(=O)[nH]c3c2)cc1 (stereo not drawn),0,0,0,0,0,22,0,0
Cc1ccc(SCCNC(=O)c2ccc(C)c(S(=O)(=O)Nc3ccccc3C)c2)cc1,0,0,0,0,0,21,0,0
CCOC(=O)CNC(=O)c1cc2c(=O)[nH]c3ccc(C)cc3c2s1,0,0,0,0,0,0,-,-
O=C(CSc1cccc2cccnc12)OCC(=O)c1ccc(Br)cc1,0,0,0,0,0,0,-,-
O=C(COc1ccccc1O)Nc1ccccc1Cl,0,0,0,0,0,0,-,-
N#Cc1ccc(/C=C2\CC3(OC(=O)c4ccco4)CCCN2C3)cc1 (stereo not drawn),-,-,0,0,-,0,-,-
CCC(C)Sc1ccc([C@@H]2[C@@H]3C(=O)N(C)C(=O)[C@@H]3[C@]3(C(=O)OC)CCCCN23)cc1OC (stereo partly drawn),0,0,0,0,0,0,-,-
COC(=O)C1=C(C)N(Cc2cccc(C(F)(F)F)c2)C(=NCc2ccc3c(c2)OCO3)NC1c1cccc(F)c1 (stereo not drawn),-,-,0,0,-,0,-,-
Cc1cccc(N=Nc2c(C)nn(-c3ccccc3)c2N)c1C,0,0,0,0,0,23,0,0
O=C(/C=C/c1ccccc1)NC(NC(=S)Nc1cccc(O)c1)C(Cl)(Cl)Cl (stereo not drawn),0,0,0,0,0,21.5,0,0
COc1cc2c(cc1OC)CN(CC(=O)NC(=O)NC(C)(C)C)CC2,0,0,0,0,0,0,-,-
CCOC(=O)CCC(=O)Nc1cc(S(=O)(=O)N2CCOCC2)ccc1N1CCCCC1,0,0,0,0,0,22,0,0
Cc1ccc(S(=O)(=O)N2CCCCC2)cc1NC(=O)COC(=O)Cc1cccc2ccccc12,0,0,0,0,0,20.4,0,0
Cc1ccc2[nH]c(=O)c(CN(Cc3nnnn3C3CCCC3)C3CCCCC3)cc2c1,0,0,0,0,0,0,-,-
O=C1OCCN1C(=O)[C@H]1[C@H](c2ccc([N+](=O)[O-])cc2)C(c2ccccc2)=NN1c1ccccc1,-,0,0,0,-,23.7,0,0
CCOC(=O)c1[nH]c(C)c(C(=O)NCc2ccc(OC)cc2)c1C,0,0,0,0,0,68.5,0,0
CN(Cc1ccc(Cl)cc1)C(=O)c1[nH]c(C(F)(F)F)nc1-c1ccccc1,-,0,0,0,-,0,-,-
Cc1ccc(C(=O)Nc2ccc3c(c2)OCO3)cc1S(=O)(=O)N1CCCC1,0,0,0,0,0,0,-,-
COC(=O)CN1C(=S)N(c2ccc(Cl)cc2)C(=O)C1CC(=O)Nc1ccc(Cl)cc1 (stereo not drawn),0,0,0,0,0,21.8,0,0
COc1ccc(C(C)c2cc3c(cc2OCC(=O)O)OCO3)cc1 (stereo not drawn),-,-,0,0,-,0,-,-
CSc1nc(O)c(C(c2cccc([N+](=O)[O-])c2)c2c(O)nc(SC)[nH]c2=O)c(=O)[nH]1,?,0,0,0,0,81.1,0,0
CCOc1ccc(N2CC(C(=O)NCCc3c[nH]c4ccc(C)cc34)CC2=O)cc1 (stereo not drawn),0,0,0,0,0,0,-,-
COC(=O)CN1C(=S)N(c2ccc(Cl)cc2)C(=O)C1CC(=O)Nc1ccc(F)cc1 (stereo not drawn),0,0,0,0,0,33.6,0,0
CN[C@H]1C[C@H]2c3[nH]c4cccc(-c5cccc(C)c5)c4c3CCN2C(=O)[C@H]1[C@H](C)O,-,-,0,0,-,0,-,-
SMILES,JMJD2C inh,NR2E3 ag-1,ADAM17 inh,KLK7 zymogen act,NR2E3 ag-2,ADAM10 inh,ADAM10 confirm,ADAM17 ctr
COc1ccc(Cl)cc1NC(=O)CN(C)C(=O)CN1C(=O)NC(C)(c2ccc3ccccc3c2)C1=O (stereo not drawn),-,0,0,0,-,27.3,0,0
Cc1c(Cc2ccccc2)c(=O)oc2cc(OC(=O)c3ccccc3)ccc12,0,0,0,0,0,0,-,-
COc1ccc(CNC(=O)O[C@@H]2C[C@H]3C(=O)N(c4ccccc4)C(=O)[C@H]3[C@@]3(CN(S(=O)(=O)c4ccc(C)cc4)C[C@H]3C)[C@@H]2O)cc1OC,-,0,0,0,-,20,0,0
Fc1ccc(CNCc2ccco2)cc1,0,0,0,0,0,19.8,0,0
COc1ccc(NS(=O)(=O)c2csc(C(N)=O)c2)cc1,0,0,0,0,0,0,-,-
COc1cccc(/C=N/NC(=S)NC2CC3CC2C2C=CCC32)c1O (stereo not drawn),0,0,0,0,0,0,-,-
CCOc1ccc(NC(=O)C2C(c3ccccc3)C2(Cl)Cl)cc1 (stereo not drawn),0,0,0,0,0,20,0,0
O=C(O)c1ccc(C#Cc2cccc(F)c2)cn1,-,-,0,0,-,26,0,0
CC(C)(C)NC(=O)NC(=O)COc1ccc(Br)cc1Br,0,0,0,0,0,20,0,0
COc1ccc(NC(=O)CC2C(=O)N(CCc3ccccc3)C(=S)N2Cc2cccnc2)cc1 (stereo not drawn),0,0,0,0,0,21.9,0,0
CCSc1ccc([C@@H]2[C@@H]3C(=O)N(CC)C(=O)[C@@H]3[C@]3(C(=O)OC)CCCCN23)cc1OC,0,0,0,0,0,0,-,-
C[C@@H]1[C@@H](O)C[C@@]2(C[C@H](O)c3cc(Cl)cc(Cl)c3O2)O[C@H]1c1ccccc1Cl,-,-,0,0,-,25.8,0,0
COc1ccccc1NC(=O)C1=C(C)Nc2nc(-c3ccccc3)nn2C1c1ccccn1 (stereo not drawn),0,0,0,0,0,66.7,0,0
N#Cc1nc(COc2ccccc2F)oc1NCCc1ccccc1,0,0,0,0,0,22.4,0,0
Cc1ccc2[nH]c(=O)c(CN(C(=O)c3cccc([N+](=O)[O-])c3)C(C)C)cc2c1,0,0,0,0,0,0,-,-
O=C1OCCN1C(=O)[C@H]1[C@H](c2ccc([N+](=O)[O-])cc2)C(c2cccc(Cl)c2)=NN1c1ccccc1,0,0,17.2,0,0,42.0,0,0
CCCN(C1CCS(=O)(=O)C1)S(=O)(=O)c1cc(OC)ccc1OC (stereo not drawn),0,0,0,0,0,0,-,-
